# Source: ChEMBL document CHEMBL4622923, “Discovery of 4-Phenylpiperidine-2-Carboxamide Analogues as Serotonin 5-HT2C Receptor-Positive Allosteric Modulators with Enhanced Drug-like Properties” (J Med Chem, 2020)
# Experiments:
# [1] = biological target: D(1B) dopamine receptor (Homo sapiens) (UniProt P21918); experiment: Displacement of [3H]-SCH23390 from human dopamine D5 receptor expressed in HEKT cell membranes at 10 uM incubated for 90 mins under dark condition by scintillation counting analysis relative to control
# [2] = biological target: T1, 5-hydroxytryptamine receptor 2C (Homo sapiens) (UniProt P28335); experiment: Displacement of [3H]-mesulergine from human 5HT2C expressed in HEKT cell membranes at 10 uM incubated for 90 mins under dark condition by scintillation counting analysis relative to control
# T1 sequence (whole entry): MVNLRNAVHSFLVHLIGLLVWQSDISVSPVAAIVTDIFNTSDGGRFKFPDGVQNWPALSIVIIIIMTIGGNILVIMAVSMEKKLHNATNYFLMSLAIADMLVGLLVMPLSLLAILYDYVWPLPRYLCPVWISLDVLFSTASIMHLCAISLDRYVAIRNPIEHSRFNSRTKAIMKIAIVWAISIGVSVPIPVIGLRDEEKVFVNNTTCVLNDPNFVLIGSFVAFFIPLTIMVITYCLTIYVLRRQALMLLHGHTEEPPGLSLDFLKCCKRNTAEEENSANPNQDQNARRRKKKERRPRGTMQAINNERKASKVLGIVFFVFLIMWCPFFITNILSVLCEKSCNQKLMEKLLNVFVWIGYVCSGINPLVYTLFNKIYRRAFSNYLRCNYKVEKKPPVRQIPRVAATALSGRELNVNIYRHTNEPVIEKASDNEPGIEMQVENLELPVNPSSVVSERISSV
# [3] = biological target: 5-HT2B receptor (Homo sapiens, UniProt P41595); experiment: Displacement of [3H]-LSD from human 5HT2B stably expressed in HEK cell membranes at 10 uM incubated for 90 mins under dark condition by scintillation counting analysis relative to control; conditions: membranes of HEK cells stably expressing human 5HT2B, probe [3H]-LSD
# [4] = biological target: 5-hydroxytryptamine receptor 1E (Homo sapiens) (UniProt P28566); experiment: Displacement of [3H]-5-HT from human 5HT1E stably expressed in HEK cell membranes at 10 uM incubated for 90 mins under dark condition by scintillation counting analysis relative to control
# [5] = biological target: Alpha-2B adrenergic receptor (Homo sapiens) (UniProt P18089); experiment: Displacement of [3H]-rauwolscine from human adrenergic alpha2B receptor transiently expressed in HEKT cell membranes at 10 uM incubated for 90 mins under dark condition by scintillation counting analysis relative to control
# [6] = biological target: 5-hydroxytryptamine receptor 1A (Homo sapiens) (UniProt P08908); experiment: Displacement of [3H]-8-OH-DPAT from human 5HT1A stably expressed in CHO cell membranes at 10 uM incubated for 90 mins under dark condition by scintillation counting analysis relative to control
# [7] = biological target: 5-hydroxytryptamine receptor 1D (Homo sapiens) (UniProt P28221); experiment: Displacement of [3H]-GR125743 from human 5HT1D transiently expressed in HEKT cell membranes at 10 uM incubated for 90 mins under dark condition by scintillation counting analysis relative to control
# [8] = biological target: Alpha-1D adrenergic receptor (Homo sapiens) (UniProt P25100); experiment: Displacement of [3H]-prazosin from human adrenergic alpha1D receptor at 10 uM incubated for 90 mins under dark condition by scintillation counting analysis relative to control
# [9] = biological target: Beta-1 adrenergic receptor (Homo sapiens) (UniProt P08588); experiment: Displacement of [125I]-pindolol from human beta1 adrenergic receptor expressed in CHO FLp-In cell membranes at 10 uM incubated for 90 mins under dark condition by scintillation counting analysis relative to control
# [10] = biological target: Delta-type opioid receptor (Homo sapiens) (UniProt P41143); experiment: Displacement of [3H]-DADLE from human delta opioid receptor stably expressed in HEK cell membranes at 10 uM incubated for 90 mins under dark condition by scintillation counting analysis relative to control
# [11] = Half life in rat liver microsomes at 10 uM in presence of NADPH; format: ADME, Microsome
# [12] = biological target: CYP2D6 (Homo sapiens, UniProt P10635); experiment: Inhibition of CYP2D6 (unknown origin) at 10 uM relative to control; format: ADME
# Method in brief: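 Each CYP isoform inhibition assay run with test compound at 10 µM; reported as percent inhibition.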
# [13] = Kinetic solubility of the compound in PBS at pH 7.4 measured after 2 hrs; format: physicochemical; conditions: buffer, pH 7.4, 2 h
# [14] = Apparent permeability across basolateral to apical side in MDCK-MDR1 cells; format: ADME, cell-based, Canis lupus familiaris; conditions: dog
# [15] = AUC (0 to infinity) in Sprague-Dawley rat at 20 mg/kg, po; format: ADME, organism-based; parameters: dose 20 mg/kg, time infinity, route oral; conditions: in vivo
# [16] = Oral bioavailability in Sprague-Dawley rat at 20 mg/kg; format: ADME, organism-based; conditions: in vivo
# Method in brief: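 Male Sprague-Dawley rats, 200–250 g, n = 3/group, randomly assigned; dosed 10 mg/kg iv or 20 mg/kg po in 10% DMSO:90% HP-β-CD. Retro-orbital blood sampled predose and 0.08 (iv only), 0.25, 0.5, 1, 2, 4, 8, 24 h. Noncompartmental analysis; Cmax read directly from plasma concentration–time plot; mean ± SEM.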
# [17] = Ratio of drug level in brain to plasma in Sprague-Dawley rat at 10 mg/kg, iv after 1 hr; format: ADME, organism-based
# Method in brief: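 Male Sprague-Dawley rats, n = 3/group, given 10 mg/kg iv in 10% DMSO:90% HP-β-CD. Brain and plasma collected at 0.25 and 1 h after dosing. Brain concentration (ng/g) divided by plasma concentration (ng/mL); mean ± SEM.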
# [18] = biological target: T2, 5-hydroxytryptamine receptor 2C (Homo sapiens, UniProt P28335); experiment: Agonist activity at human 5HT2CR expressed in CHO cells assessed as increase in intracellular calcium release at 1 nM incubated for 15 mins measured at 1 secs interval for 120 secs by calcium 4 dye based FLIPR assay relative to 5-HT; format: cell-based; conditions: 0.001 µM
# T2 sequence (P28335 whole entry): T1 sequence (whole entry)
# Method in brief: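 h5-HT2CR (unedited INI isoform) stably expressed in CHO cells; cells plated ~24 h, serum-free medium 3 h, then Calcium 4 dye with 2.5 mM probenecid in Ca/Mg-free HBSS pH 7.4 for 60 min at 37°C plus 15 min at room temperature. Compound given alone, read for 15 min before 5-HT. Peak fluorescence is expressed relative to the 5-HT Emax. 4-6 biological replicates, each in triplicate.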
# [19] = tested on: Rattus norvegicus; experiment: (§1) Potentiation of WAY163909-induced neurobiological activity in Sprague-Dawley rat assessed as increase in number of rat choosing WAY163909 associated lever at 2 mg/kg, ip treated 15 mins prior to WAY163909 addition and measured after 15 mins by drug discrimination test (reference value: 53%); format: functional
# [20] = tested on: Rattus norvegicus; experiment: as §1, with “15 mins in presence of 5HT2CR antagonist SB242084 by drug” for “15 mins by drug”; format: functional
# Method in brief: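 Two-lever FR20 drug discrimination in male Sprague-Dawley rats (n = 13) trained on WAY163909 0.75 mg/kg ip versus saline. SB242084 (0.5 mg/kg ip) given 15 min before WAY163909. Test compound (2 mg/kg ip) given 15 min before WAY163909 (0.5 mg/kg ip). Rats placed in chambers 15 min after WAY163909. Read-out is the percentage of rats choosing the WAY163909 lever.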
# Beta-1 adrenergic receptor (Homo sapiens), sequence (P08588 whole entry, looked up): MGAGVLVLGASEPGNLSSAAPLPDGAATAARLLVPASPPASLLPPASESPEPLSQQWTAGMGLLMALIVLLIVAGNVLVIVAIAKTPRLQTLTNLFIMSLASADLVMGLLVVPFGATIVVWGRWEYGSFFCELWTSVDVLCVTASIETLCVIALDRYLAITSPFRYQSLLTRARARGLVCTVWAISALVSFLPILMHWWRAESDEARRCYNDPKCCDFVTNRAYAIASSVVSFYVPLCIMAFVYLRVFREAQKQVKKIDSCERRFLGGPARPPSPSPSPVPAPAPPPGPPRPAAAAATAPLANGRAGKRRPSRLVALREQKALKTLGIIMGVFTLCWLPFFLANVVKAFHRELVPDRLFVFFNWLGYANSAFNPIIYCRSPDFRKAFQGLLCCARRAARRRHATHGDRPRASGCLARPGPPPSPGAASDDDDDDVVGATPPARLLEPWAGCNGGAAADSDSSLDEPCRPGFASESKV
# Alpha-1D adrenergic receptor (Homo sapiens), sequence (P25100 whole entry): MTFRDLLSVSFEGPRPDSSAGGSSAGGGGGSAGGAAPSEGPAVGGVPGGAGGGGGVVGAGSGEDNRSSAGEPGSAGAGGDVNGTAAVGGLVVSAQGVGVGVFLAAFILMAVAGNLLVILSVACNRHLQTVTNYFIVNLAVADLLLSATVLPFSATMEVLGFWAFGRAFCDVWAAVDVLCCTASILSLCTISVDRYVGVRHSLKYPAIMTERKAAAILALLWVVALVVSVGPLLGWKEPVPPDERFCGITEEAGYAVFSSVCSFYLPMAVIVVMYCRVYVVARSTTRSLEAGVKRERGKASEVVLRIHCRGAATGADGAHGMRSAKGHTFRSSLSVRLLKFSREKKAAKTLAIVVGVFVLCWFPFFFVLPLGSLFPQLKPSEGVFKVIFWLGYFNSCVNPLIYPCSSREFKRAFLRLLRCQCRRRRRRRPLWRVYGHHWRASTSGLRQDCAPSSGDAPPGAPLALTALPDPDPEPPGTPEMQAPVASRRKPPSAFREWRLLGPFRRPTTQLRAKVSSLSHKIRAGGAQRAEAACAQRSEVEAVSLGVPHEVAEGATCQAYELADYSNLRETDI
# 5-hydroxytryptamine receptor 1A (Homo sapiens), sequence (P08908 whole entry): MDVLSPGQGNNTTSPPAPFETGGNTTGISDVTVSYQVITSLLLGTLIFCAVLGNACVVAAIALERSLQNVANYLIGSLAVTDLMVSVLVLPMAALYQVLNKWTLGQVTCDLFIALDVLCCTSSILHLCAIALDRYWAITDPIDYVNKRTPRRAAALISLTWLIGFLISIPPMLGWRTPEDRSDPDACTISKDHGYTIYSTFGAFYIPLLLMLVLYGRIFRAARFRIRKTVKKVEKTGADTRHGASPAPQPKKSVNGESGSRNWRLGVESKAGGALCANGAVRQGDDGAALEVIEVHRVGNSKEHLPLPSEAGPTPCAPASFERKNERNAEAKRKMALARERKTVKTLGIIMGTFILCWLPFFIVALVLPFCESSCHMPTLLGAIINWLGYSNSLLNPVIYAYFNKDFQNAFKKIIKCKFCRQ
# D(1B) dopamine receptor (Homo sapiens), sequence (P21918 whole entry): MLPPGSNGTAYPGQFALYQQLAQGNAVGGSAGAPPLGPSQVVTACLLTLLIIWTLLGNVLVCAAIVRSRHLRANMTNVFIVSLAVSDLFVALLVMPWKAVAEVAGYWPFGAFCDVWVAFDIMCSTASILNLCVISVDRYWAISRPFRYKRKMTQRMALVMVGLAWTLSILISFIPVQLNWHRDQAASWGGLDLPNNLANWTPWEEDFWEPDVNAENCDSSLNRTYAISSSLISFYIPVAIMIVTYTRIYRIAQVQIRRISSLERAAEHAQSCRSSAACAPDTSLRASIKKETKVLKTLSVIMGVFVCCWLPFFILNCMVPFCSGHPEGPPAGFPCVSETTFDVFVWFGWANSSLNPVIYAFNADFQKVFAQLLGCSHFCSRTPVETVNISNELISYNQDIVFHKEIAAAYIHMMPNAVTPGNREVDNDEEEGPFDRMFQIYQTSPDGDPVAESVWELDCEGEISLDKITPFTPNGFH
# 5-hydroxytryptamine receptor 1D (Homo sapiens), sequence (P28221 whole entry): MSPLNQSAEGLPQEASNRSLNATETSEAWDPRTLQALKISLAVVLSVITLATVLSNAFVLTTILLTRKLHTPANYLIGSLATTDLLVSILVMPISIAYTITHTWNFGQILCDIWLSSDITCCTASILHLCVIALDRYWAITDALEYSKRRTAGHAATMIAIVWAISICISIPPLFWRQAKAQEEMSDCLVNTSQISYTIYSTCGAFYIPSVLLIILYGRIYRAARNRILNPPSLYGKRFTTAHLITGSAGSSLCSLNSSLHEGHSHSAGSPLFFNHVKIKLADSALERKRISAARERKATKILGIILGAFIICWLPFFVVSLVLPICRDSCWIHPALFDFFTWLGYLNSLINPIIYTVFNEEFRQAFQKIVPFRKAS
# Alpha-2B adrenergic receptor (Homo sapiens), sequence (P18089 whole entry): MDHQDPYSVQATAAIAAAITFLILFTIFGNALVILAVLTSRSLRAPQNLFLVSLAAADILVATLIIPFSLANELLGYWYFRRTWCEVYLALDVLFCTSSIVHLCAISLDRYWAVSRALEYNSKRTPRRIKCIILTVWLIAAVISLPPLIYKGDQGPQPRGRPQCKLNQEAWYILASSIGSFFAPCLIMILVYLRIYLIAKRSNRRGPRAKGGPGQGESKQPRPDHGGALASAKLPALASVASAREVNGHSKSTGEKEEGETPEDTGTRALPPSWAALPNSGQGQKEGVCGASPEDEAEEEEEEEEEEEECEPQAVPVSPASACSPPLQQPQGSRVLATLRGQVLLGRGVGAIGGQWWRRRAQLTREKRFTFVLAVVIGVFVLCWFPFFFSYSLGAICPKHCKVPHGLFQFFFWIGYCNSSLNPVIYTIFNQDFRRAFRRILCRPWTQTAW
# 5-hydroxytryptamine receptor 1E (Homo sapiens), sequence (P28566 whole entry): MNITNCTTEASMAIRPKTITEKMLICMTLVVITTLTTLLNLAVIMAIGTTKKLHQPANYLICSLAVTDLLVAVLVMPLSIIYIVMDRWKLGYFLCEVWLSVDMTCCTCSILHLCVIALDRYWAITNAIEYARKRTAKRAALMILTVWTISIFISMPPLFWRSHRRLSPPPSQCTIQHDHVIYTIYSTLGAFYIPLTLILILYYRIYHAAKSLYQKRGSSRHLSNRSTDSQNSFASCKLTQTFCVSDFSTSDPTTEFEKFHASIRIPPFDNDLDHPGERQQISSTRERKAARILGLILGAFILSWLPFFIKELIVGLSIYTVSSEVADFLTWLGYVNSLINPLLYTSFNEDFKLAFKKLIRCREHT
# Delta-type opioid receptor (Homo sapiens), sequence (P41143 whole entry): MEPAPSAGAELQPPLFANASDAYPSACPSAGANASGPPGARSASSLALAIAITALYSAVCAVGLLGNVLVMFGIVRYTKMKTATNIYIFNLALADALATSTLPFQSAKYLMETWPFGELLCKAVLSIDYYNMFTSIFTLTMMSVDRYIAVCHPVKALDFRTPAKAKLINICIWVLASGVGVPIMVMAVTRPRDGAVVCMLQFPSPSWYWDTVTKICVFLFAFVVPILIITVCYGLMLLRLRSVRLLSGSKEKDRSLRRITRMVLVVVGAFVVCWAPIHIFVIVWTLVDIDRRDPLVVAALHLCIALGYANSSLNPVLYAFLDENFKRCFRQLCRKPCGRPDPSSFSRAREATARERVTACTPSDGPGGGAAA
# 5-HT2B receptor, sequence (P41595 whole entry): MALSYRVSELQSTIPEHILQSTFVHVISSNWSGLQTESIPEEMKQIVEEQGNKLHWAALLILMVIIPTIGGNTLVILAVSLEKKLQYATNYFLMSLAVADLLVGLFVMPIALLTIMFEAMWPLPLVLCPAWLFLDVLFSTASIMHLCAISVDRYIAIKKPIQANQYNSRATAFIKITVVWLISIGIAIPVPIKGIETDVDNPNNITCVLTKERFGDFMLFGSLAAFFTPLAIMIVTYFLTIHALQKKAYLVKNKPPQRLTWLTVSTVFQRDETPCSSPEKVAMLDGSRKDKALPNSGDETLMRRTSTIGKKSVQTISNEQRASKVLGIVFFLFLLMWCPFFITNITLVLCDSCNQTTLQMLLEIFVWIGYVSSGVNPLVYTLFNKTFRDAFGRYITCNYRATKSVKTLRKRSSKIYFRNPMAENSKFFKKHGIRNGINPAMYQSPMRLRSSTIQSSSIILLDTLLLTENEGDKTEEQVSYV
# CYP2D6, sequence (P10635 whole entry, canonical isoform): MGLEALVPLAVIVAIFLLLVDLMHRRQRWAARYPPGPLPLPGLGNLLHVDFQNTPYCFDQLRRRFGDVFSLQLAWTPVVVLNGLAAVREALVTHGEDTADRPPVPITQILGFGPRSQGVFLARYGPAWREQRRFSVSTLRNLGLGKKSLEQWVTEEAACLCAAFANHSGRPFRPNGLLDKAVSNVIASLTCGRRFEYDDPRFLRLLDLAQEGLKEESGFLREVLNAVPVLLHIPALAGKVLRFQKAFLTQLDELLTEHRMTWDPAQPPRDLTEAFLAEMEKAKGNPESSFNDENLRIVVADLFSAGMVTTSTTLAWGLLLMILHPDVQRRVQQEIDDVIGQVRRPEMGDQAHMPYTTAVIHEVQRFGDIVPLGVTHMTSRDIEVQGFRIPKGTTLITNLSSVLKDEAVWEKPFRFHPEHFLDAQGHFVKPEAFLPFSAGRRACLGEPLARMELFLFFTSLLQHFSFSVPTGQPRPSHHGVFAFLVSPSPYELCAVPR
smiles,measurement,setting,value
O=C(NC[C@H](O)CO)[C@@H]1C[C@H](c2ccccc2)CCN1 (mixture of isomers),inhibition,[1],9.4%
same,inhibition,[2],26.9%
same,"inhibition at 1.5 h, 10 µM",[3],-7.2%
same,inhibition,[4],6.3%
same,inhibition,[5],14.5%
same,inhibition,[6],28.4%
same,inhibition,[7],15.3%
same,inhibition,[8],-4.8%
same,inhibition,[9],-7.7%
same,inhibition,[10],-6.1%
same,t1/2,[11],> 4 h
same,inhibition at 10 µM,[12],1.9%
same,Kinetic_solubility,[13],> 100 µM
same,Papp,[14],1.3 ×10⁻⁶ cm/s
same,AUC,[15],2244.7 ng·h/mL
same,F,[16],36.3%
same,BPR,[17],0.11
same,Activity,[18],Not Active
same,Activity,[19],92%
same,Activity,[20],0%
